Source: the RNAGym collection of RNA variant scans (doi:10.1038/s41586-018-0170-7)

B1: tRNA (parent)
chain: GUUCCGUUGGCGUAAUGGUAACGCGUCUCCCUCCUAAGGAGAAGACUGCGGGUUCGAGUCCCGUACGGAACG

Variants of: B1
Assay: yeast fitness, log relative to wild type (ln ratio); higher = fitter; tRNA-Arg(CCU), competitive growth, 37 C, 1 M NaCl
Method in brief: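 Variants were counted by 125 bp paired-end Illumina sequencing after pools of a combinatorial tRNA-Arg(CCU) library, held on a HIS3 centromeric plasmid in BY4742 lacking the chromosomal gene, grew ~6.5 generations (~26.5 h) in SC-HIS 1M NaCl at 37 °C. Each genotype's fitness is the natural log of its generations relative to the wild type's. Generations were OD-scaled log2 output/input frequencies, inverse-variance weighted over replicates.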

Variant | yeast fitness (ln)
AUUCCAUUGGCGUAAUGGUAACGCGUCUCCCUCCUAAGGAGAAGACUGCGGGUUCGAGUCCCGUAAGGAAUG [G1A G6A C66A C71U] | -0.0846
GUUCCGUUGGCGUAAUGGUAACGCGUCUCCCUCCUAAGGAGACGAUUGCGGGUUCGAGUCCCGUAAGGAGUG [A43C C46U C66A A70G C71U] | -0.0713
AGUCCGUUGGCGUAAUGGUAACGCGUCUCCCUCCUAAGGAGACGAUUGCGGGUUCGAGUCCCGUAUGGAACG [G1A U2G A43C C46U C66U] | -0.116
ACUCCGUUGGCGUAAUGGUAACGCGUCUCCCUCCUAAGGAGAAGACUGCGGGUUCGAGUCCCGUACGGAGUG [G1A U2C A70G C71U] | -0.0141
ACUCCUUUGGCGUAAUGGUAACGCGUCUCCCUCCUAAGGAGACGAUUGCGGGUUCGAGUCCCGUACGGAUCG [G1A U2C G6U A43C C46U A70U] | -0.0463
GGUCCGUUGGCGUAAUGGUAACGCGUUUCCCUCCUAAGGAGAAGAUUGCGGGUUCGAGUCCCGUAUGGAUCG [U2G C27U C46U C66U A70U] | -0.0345
GCUCCGUUGGCGUAAUGGUAACGCGUUUCCCUCCUAAGGAGAAGACUGCGGGUUCGAGUCCCGUAUGGAAUG [U2C C27U C66U C71U] | -0.177
GCUCCAUUGGCGUAAUGGUAACGCGUUUCCCUCCUAAGGAGACGACUGCGGGUUCGAGUCCCGUACGGAACG [U2C G6A C27U A43C] | -0.0322
GGUCCAUUGGCGUAAUGGUAACGCGUCUCCCUCCUAAGGAGAAGACUGCGGGUUCGAGUCCCGUAAGGAUCG [U2G G6A C66A A70U] | -0.178
GUUCCAUUGGCGUAAUGGUAACGCGUUUCCCUCCUAAGGAGAAGACUGCGGGUUCGAGUCCCGUAUGGAACG [G6A C27U C66U] | -0.0352
GUUCCAUUGGCGUAAUGGUAACGCGUUUCCCUCCUAAGGAGACGAUUGCGGGUUCGAGUCCCGUACGGGUCG [G6A C27U A43C C46U A69G A70U] | -0.16
GUUCCGUUGGCGUAAUGGUAACGCGUCUCCCUCCUAAGGAGAAGACUGCGGGUUCGAGUCCCGUAUGGGAUG [C66U A69G C71U] | -0.166
AGUCCGUUGGCGUAAUGGUAACGCGUUUCCCUCCUAAGGAGACGACUGCGGGUUCGAGUCCCGUACGGGAUG [G1A U2G C27U A43C A69G C71U] | -0.37
GGUCCAUUGGCGUAAUGGUAACGCGUCUCCCUCCUAAGGAGAAGAUUGCGGGUUCGAGUCCCGUAUGGGUCG [U2G G6A C46U C66U A69G A70U] | -0.00305
ACUCCAUUGGCGUAAUGGUAACGCGUUUCCCUCCUAAGGAGAAGAUUGCGGGUUCGAGUCCCGUAUGGAGCG [G1A U2C G6A C27U C46U C66U A70G] | -0.0633
AUUCCUUUGGCGUAAUGGUAACGCGUUUCCCUCCUAAGGAGACGAUUGCGGGUUCGAGUCCCGUAUGGGAUG [G1A G6U C27U A43C C46U C66U A69G C71U] | -0.423
GCUCCUUUGGCGUAAUGGUAACGCGUUUCCCUCCUAAGGAGAAGAUUGCGGGUUCGAGUCCCGUAAGGAACG [U2C G6U C27U C46U C66A] | -0.267
GGUCCGUUGGCGUAAUGGUAACGCGUUUCCCUCCUAAGGAGAAGAUUGCGGGUUCGAGUCCCGUACGGGUCG [U2G C27U C46U A69G A70U] | -0.0139
GCUCCUUUGGCGUAAUGGUAACGCGUCUCCCUCCUAAGGAGACGACUGCGGGUUCGAGUCCCGUAAGGAACG [U2C G6U A43C C66A] | -0.135

Variant | yeast fitness (ln)
GCUCCGUUGGCGUAAUGGUAACGCGUCUCCCUCCUAAGGAGAAGAUUGCGGGUUCGAGUCCCGUACGGAUCG [U2C C46U A70U] | 0.0104
GCUCCGUUGGCGUAAUGGUAACGCGUCUCCCUCCUAAGGAGACGACUGCGGGUUCGAGUCCCGUAAGGGUUG [U2C A43C C66A A69G A70U C71U] | -0.368
AUUCCGUUGGCGUAAUGGUAACGCGUUUCCCUCCUAAGGAGACGACUGCGGGUUCGAGUCCCGUACGGAUUG [G1A C27U A43C A70U C71U] | -0.269
AGUCCAUUGGCGUAAUGGUAACGCGUUUCCCUCCUAAGGAGACGACUGCGGGUUCGAGUCCCGUACGGAGUG [G1A U2G G6A C27U A43C A70G C71U] | -0.344
GGUCCAUUGGCGUAAUGGUAACGCGUUUCCCUCCUAAGGAGAAGACUGCGGGUUCGAGUCCCGUAAGGGUCG [U2G G6A C27U C66A A69G A70U] | -0.287
AGUCCGUUGGCGUAAUGGUAACGCGUCUCCCUCCUAAGGAGAAGACUGCGGGUUCGAGUCCCGUAAGGAUCG [G1A U2G C66A A70U] | -0.0922
GCUCCUUUGGCGUAAUGGUAACGCGUUUCCCUCCUAAGGAGACGACUGCGGGUUCGAGUCCCGUAAGGAUCG [U2C G6U C27U A43C C66A A70U] | -0.167
GGUCCUUUGGCGUAAUGGUAACGCGUCUCCCUCCUAAGGAGACGAUUGCGGGUUCGAGUCCCGUAAGGAACG [U2G G6U A43C C46U C66A] | -0.205
ACUCCGUUGGCGUAAUGGUAACGCGUCUCCCUCCUAAGGAGACGACUGCGGGUUCGAGUCCCGUACGGAACG [G1A U2C A43C] | -0.0267
GGUCCGUUGGCGUAAUGGUAACGCGUCUCCCUCCUAAGGAGACGACUGCGGGUUCGAGUCCCGUAUGGAAUG [U2G A43C C66U C71U] | -0.343
AGUCCAUUGGCGUAAUGGUAACGCGUUUCCCUCCUAAGGAGAAGACUGCGGGUUCGAGUCCCGUAUGGGUCG [G1A U2G G6A C27U C66U A69G A70U] | -0.26
GUUCCAUUGGCGUAAUGGUAACGCGUUUCCCUCCUAAGGAGAAGACUGCGGGUUCGAGUCCCGUAAGGAGUG [G6A C27U C66A A70G C71U] | -0.364
GUUCCGUUGGCGUAAUGGUAACGCGUCUCCCUCCUAAGGAGAAGACUGCGGGUUCGAGUCCCGUACGGGGCG [A69G A70G] | -0.0138
AUUCCUUUGGCGUAAUGGUAACGCGUUUCCCUCCUAAGGAGAAGACUGCGGGUUCGAGUCCCGUAUGGAAUG [G1A G6U C27U C66U C71U] | -0.389
AUUCCGUUGGCGUAAUGGUAACGCGUCUCCCUCCUAAGGAGAAGACUGCGGGUUCGAGUCCCGUAAGGAGUG [G1A C66A A70G C71U] | -0.0638
GUUCCUUUGGCGUAAUGGUAACGCGUCUCCCUCCUAAGGAGACGACUGCGGGUUCGAGUCCCGUAUGGAAUG [G6U A43C C66U C71U] | -0.422
AGUCCGUUGGCGUAAUGGUAACGCGUUUCCCUCCUAAGGAGACGAUUGCGGGUUCGAGUCCCGUAUGGAUCG [G1A U2G C27U A43C C46U C66U A70U] | -0.214
AGUCCGUUGGCGUAAUGGUAACGCGUCUCCCUCCUAAGGAGACGACUGCGGGUUCGAGUCCCGUACGGAUCG [G1A U2G A43C A70U] | -0.33
